An excerpt weighted towards active compounds, which were near 4.1% of everything screened.
Dynein cargo inh = dynein cargo transport inhibition; hit rate 0.47% among 220,000; z-score, hits read low; 3617.4 mouse cells, GR-EGFP nuclear translocation imaging; test concentration mostly 20 µM; stimulated with dexamethasone, 1 µM; active compounds read low;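 active = plate z-score of nuclear minus cytoplasmic receptor signal below a set negative limit, without overly bright fluorescence or cell loss, cut at about -3.5 in these data, passing the limit was not always enough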;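 also: z-score of nuclear minus cytoplasmic ring GR-EGFP intensity difference per well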
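Medium: Induction medium lacking tetracycline, stripped serum | Probe or stimulus: 1.0 µM final dexamethasone stimulus | Schedule: 48 h induction, then 1 h compound, then 30 min agonist, 37 °C | Signal: Automated 10x imaging of fixed Hoechst-stained cells | Evaluation: Per-cell GR-EGFP intensity, nucleus versus surrounding cytoplasmic ring, well-averaged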
DTT redox prof = compounds producing H2O2 with reducing agent – biochemical, NIH compound library profiling, artefact control for MLSCN library redox annotation, primary screen; DTT-dependent redox cycling H2O2, phenol red/HRP absorbance; 100% = 100 µM peroxide control, 0% = buffer; activation, % at 10 µM; hit rate 0.03% among 200,000; AID 878;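 active = activation of at least 50% relative to the plate's high and low controls in the primary single-dose screen; inactive = activation below 50%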;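 also: compound incubated with DTT at 0.8 mM final as the reducing agent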
ROMK mod = human ROMK K+ channel modulation, primary screen; P48048; Tet-inducible ROMK, thallium flux fluorescence; actives lie on both sides; B-score at 10 µM; hit rate 2% among 130,000;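 active = signal ratio slope over the read window, or its plate-corrected B-score, at least 3 SD from the plate mean, either direction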;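 also: B-score of the F/F0 ratio slope over 7 to 12 s after thallium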
Autophagy mod = autophagy modulation, high-content screen; MEF GFP-LC3 puncta imaging; test concentration mostly 10 µM; calls only at 10 µM (by protocol); hit rate 0.98% among 190,000;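 active = percentage of spot-positive cells more than 3 SD above its plate mean, without a fluorescence outlier flag or 80% toxicity; inconclusive = no clear call, values can overlap the other calls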
KCC2 mod = modulators of human KCC2 chloride dependent transport; Q9H2X9; KCC2 cells, thallium flux FluoZin-2 fluorescence; B-score of Tl+ flux slope (higher = more flux/activation; lower = inhibition) at 10 µM; hit rate 2.2% among 190,000; AID 1456;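 active = thallium flux slope and its plate-corrected score both differing from the plate sample mean at a set confidence after two filtering rounds, in either direction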;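 also: slope of fluorescence scaled to starting intensity during 10 to 20 s after thallium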
Target sequence (Q9H2X9 whole entry, looked up): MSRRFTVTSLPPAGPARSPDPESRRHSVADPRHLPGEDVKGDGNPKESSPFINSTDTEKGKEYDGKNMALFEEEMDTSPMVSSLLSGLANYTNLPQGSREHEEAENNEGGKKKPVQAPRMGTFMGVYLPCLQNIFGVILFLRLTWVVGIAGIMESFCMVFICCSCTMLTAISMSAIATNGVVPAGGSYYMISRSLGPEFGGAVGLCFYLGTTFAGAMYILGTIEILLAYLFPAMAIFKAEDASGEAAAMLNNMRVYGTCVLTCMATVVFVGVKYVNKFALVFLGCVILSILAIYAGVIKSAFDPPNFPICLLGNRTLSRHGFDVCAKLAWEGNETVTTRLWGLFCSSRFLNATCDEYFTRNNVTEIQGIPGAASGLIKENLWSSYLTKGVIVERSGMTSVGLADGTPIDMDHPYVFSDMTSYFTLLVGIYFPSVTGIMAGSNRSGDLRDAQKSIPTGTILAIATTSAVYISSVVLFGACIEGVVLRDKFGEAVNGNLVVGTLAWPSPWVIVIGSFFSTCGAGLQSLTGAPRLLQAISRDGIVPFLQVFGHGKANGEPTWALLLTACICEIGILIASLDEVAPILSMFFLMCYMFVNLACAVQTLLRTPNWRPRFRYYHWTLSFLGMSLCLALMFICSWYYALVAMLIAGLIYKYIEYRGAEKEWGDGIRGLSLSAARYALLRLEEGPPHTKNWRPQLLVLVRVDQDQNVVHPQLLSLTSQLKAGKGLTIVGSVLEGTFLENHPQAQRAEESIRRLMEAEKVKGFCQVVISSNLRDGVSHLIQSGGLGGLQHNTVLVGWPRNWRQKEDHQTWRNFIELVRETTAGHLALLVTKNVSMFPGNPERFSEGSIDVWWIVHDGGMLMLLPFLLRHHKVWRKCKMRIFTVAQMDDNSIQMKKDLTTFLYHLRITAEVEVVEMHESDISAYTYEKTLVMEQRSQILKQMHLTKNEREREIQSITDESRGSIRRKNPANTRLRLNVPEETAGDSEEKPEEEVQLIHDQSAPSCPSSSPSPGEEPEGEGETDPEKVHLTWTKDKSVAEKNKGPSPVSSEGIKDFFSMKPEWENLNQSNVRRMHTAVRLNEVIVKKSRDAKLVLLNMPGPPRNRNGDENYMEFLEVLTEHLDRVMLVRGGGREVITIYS
KCC2 sec1 = confirmation of human KCC2 transport modulators; shares compounds with KCC2 mod; HEK293-KCC2, thallium flux, FluoZin2 fluorescence; active compounds read high; normalised thallium flux (F/F0 slope) at 10 µM; hit rate 15% among 3,700;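 active = thallium flux slope above the same plate's solvent-only control mean plus 3 SD; inconclusive = the two replicate wells disagree; inactive = no significant difference from solvent-only control wells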
KCC2 bumet counter = thallium flux despite bumetanide block in KCC2 cells, secondary assay 3 | shares compounds with KCC2 mod | HEK293-KCC2 + bumetanide/ouabain, thallium flux FluoZin2; active compounds read high | normalized thallium flux at 10 µM | hit rate 49% among 3,700 | AID 1714;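 active = thallium entry rate above the same plate's blocked-transporter control wells by more than 3 SD; inconclusive = the two repeat wells disagree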;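 also: raw slope of fluorescence over initial fluorescence between 10 and 20 s after thallium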
KCC2 secondary2 = KCC2 (human) modulation, second secondary assay. shares compounds with KCC2 mod. HEK293-KCC2, thallium flux FluoZin2 fluorescence; actives lie on both sides; F/F0 rise rate, 10–20 s post-thallium. normalized thallium flux at 10 µM. hit rate 23% among 3,700. AID 1715;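 active = thallium flux slope more than 3 SD above or below the plate's solvent-only control mean, mostly below; inconclusive = the two repeat wells disagreed; inactive = no significant shift from solvent-only controls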
HEK counter1 = counter-screen for KCC2 modulators: effect in parental HEK293 cells | shares compounds with KCC2 mod | thallium flux FluoZin2, ouabain; baseline-ratio fluorescence slope, 10–20 s after thallium | thallium flux rate (normalised fluorescence) at 10 µM | hit rate 46% among 3,700 | AID 1716;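 active = thallium flux rate significantly above the same plate's solvent-only control wells, beyond their mean plus 3 SD; inconclusive = the two replicate wells gave conflicting results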
KCC2 retest ouab = modulates human KCC2 on retest with ouabain | shares compounds with KCC2 mod | HEK293-KCC2, thallium flux FluoZin2 fluorescence; bidirectional: low = inhibitor, high = activator | raw Tl+ flux slope (below DMSO = inhibition, above = activation) at 10 µM | hit rate 48% among 3,700;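 active = thallium flux slope beyond 3 SD from same-plate DMSO control mean in most replicates, usually higher, sometimes lower; inconclusive = repeat tests gave conflicting results; inactive = no significant difference from controls in most replicates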;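 also: slope of initial-normalized fluorescence between seconds 10 and 20 after thallium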
HEK counter2 = acts in parental HEK cells, second KCC2 counter-screen; shares compounds with KCC2 mod; HEK293 parental, thallium flux FluoZin-2 fluorescence slope; thallium flux slope at 10 µM; hit rate 33% among 3,700; AID 1718;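 active = thallium flux slope above the same plate's solvent-control mean plus 3 SD in both duplicate wells; inconclusive = duplicate wells that disagreed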;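 also: run without ouabain in cells lacking the KCC2 cotransporter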
Numbers stand for hits; 0 = inactive; ? = inconclusive; - = no result given.

SMILES	Dynein cargo inh	DTT redox prof	ROMK mod	Autophagy mod	KCC2 mod	KCC2 sec1	KCC2 bumet counter	KCC2 secondary2	HEK counter1	KCC2 retest ouab	HEK counter2
O=C(NNc1nc2c(F)cccc2s1)C1COc2ccccc2O1 (stereo unspecified)	0	0	0	0	10	0	0.037	0.047	0.035	0.038	0.03
CCN(CC)CC#CCOC(=O)C(O)(c1ccccc1)C1CCCCC1 (stereo unspecified)	0	0	-	0	0	0	0	0	0	0	0
COC(=O)c1ccccc1NC(=S)NC(=O)c1ccccc1C	0	0	0	0	4.73	0	0.0401	0	0.0135	?	?
CCOC(=O)N1CCN(C(=O)c2cccc(-n3c(=S)[nH]c4cc(Cl)ccc4c3=O)c2)CC1	0	0	0	0	-	0	0.012	?	0.017	0.025	0.02
CCC(=O)N1CCc2cc(OC)c(OC)cc2C1COc1ccccc1OC (stereo unspecified)	0	0	0	0	-5.02	0	0	0	0	0	0
CCCn1nnc(NCc2ccc(OCc3cccs3)c(OC)c2)n1	0	0	-	0	-2.9	0	0	0	0	?	0
CCc1ccc(C(=O)NNC(=O)OC)cc1	0	0	-	0	0	-	-	-	-	-	-
CC(C)C(=O)N/N=C/c1ccc(OCc2ccccc2)cc1	0	0	-	0	-4.7	0	0	0	0	?	0
COc1ccc(CCNC(=O)C2CCN(S(C)(=O)=O)CC2)cc1	0	0	0	0	-3.4	0	0	0	0	0	0
COC(=O)[C@@]1(Cc2ccc(F)cc2)[C@H]2c3cc(C(=O)N(C)C)n(Cc4ccccc4)c3C[C@H]2CN1C(=O)c1ccccc1	0	0	0	0	0	-	-	-	-	-	-
C(#Cc1ccccc1)C[N+]1(CC#Cc2ccccc2)CCCCC1	0	0	0	0	0	-	-	-	-	-	-
C=CCn1c(Cc2cccs2)nnc1SC/C=C/c1ccccc1	0	0	0	0	-3.99	0	?	?	0.0053	0.014	0.00848
Cc1[nH][nH]c(=O)c1C(c1c(C)[nH][nH]c1=O)c1cn(Cc2ccccc2Cl)c2ccccc12	0	0	0	0	0	-	-	-	-	-	-
Cc1ccc(N2CC(C(=O)N3CCc4ccccc4C3)CC2=O)cc1 (stereo unspecified)	0	0	-	0	-	0	0	0	0	0	0
O=C(/C=C/c1ccc(F)cc1)NC(=S)N1CCN(c2ccccn2)CC1	0	-	-	-	21	0	0.019	0	0.013	?	0.013
S=C(N/N=C/c1cccs1)NC1CC2CCC1C2 (stereo unspecified)	0	-	-	-	19	0.017	0.066	0	0.027	?	0.016
O=C(O)c1ccccc1C(=O)NC1CCCCNC1=O (stereo unspecified)	0	-	-	-	0	-	-	-	-	-	-
COc1ccc(-c2nnc(NC(=O)c3cc(Cl)ccc3Cl)o2)cc1	0	0	-	0	22.7	0	0.0549	0.0444	0.0388	0.0497	0.0314
C=CCn1c(CSc2nc3ccccc3s2)n[nH]c1=S	0	0	-	0	-4.42	0	0.00932	0.0237	0.00992	0.0144	?
CCC(c1nnnn1Cc1ccccc1)N1CCN(c2ccccc2)CC1 (stereo unspecified)	0	0	0	0	-3.86	0	0	?	0	0.0155	0
C/C(=N\NC(=O)c1ccc(Br)cc1)c1ccccc1	0	0	-	0	5.99	0	0.0134	0	0.0149	?	0
CCN(CC)C(=O)Oc1ccc(Cl)c2cccnc12	0	0	0	0	0	-	-	-	-	-	-
CCOc1ccc(NC(=O)c2ccccc2OC)cc1	0	0	-	0	-4.7	0	0	0	0	0	0
C=CCc1cc(Cl)ccc1OCCOCCNCCOC	0	0	0	0	0	-	-	-	-	-	-
Cc1ccc(C(=O)COC(=O)c2ccc(O)cc2)cc1	0	0	0	0	-	-	-	-	-	-	-
SMILES	Dynein cargo inh	DTT redox prof	ROMK mod	Autophagy mod	KCC2 mod	KCC2 sec1	KCC2 bumet counter	KCC2 secondary2	HEK counter1	KCC2 retest ouab	HEK counter2
O=C(C[n+]1cc(-c2ccccc2)n2c1CCC2)Nc1nc(-c2ccccc2)cs1	0	0	0	0	0	-	-	-	-	-	-
Cc1ccc(NC(=S)N/N=C/c2cccn2Cc2ccccc2F)cc1	0	-	-	-	0	-	-	-	-	-	-
O=C(Nc1ccc(F)cc1)Nc1nnc(COc2ccccc2F)s1	0	0	-	0	0	-	-	-	-	-	-
COc1ccc2[nH]c(=O)cc(C(=O)O)c2c1	0	0	0	0	0	-	-	-	-	-	-
Cc1ccccc1C(=O)NC(=S)Nc1ccccc1[N+](=O)[O-]	0	0	-	0	14	0	0.0129	0	0.0109	0	0
CCCc1cc(-c2n[nH]c(=S)n2CC)cs1	0	0	0	0	-	0.0132	0.0204	0	0.0136	0	0.0119
Cn1c(=O)c(C(=O)CSc2nnc(Nc3ccccc3)s2)c(N)n(Cc2ccccc2)c1=O	0	0	0	0	0	-	-	-	-	-	-
CN(C)S(=O)(=O)c1ccc(NC(=O)C2CC3C=CC2C3)cc1 (stereo unspecified)	0	0	-	0	0	-	-	-	-	-	-
N#Cc1nc(Cc2cccc3ccccc23)oc1NCc1ccco1	0	0	0	0	-	?	0	?	?	0.014	0
Cc1nc2ccc([N+](=O)[O-])cc2[nH]1	0	0	0	0	0	-	-	-	-	-	-
CCOC(=O)N1CCN(C(=O)c2ccc3c(=O)n(-c4ccc(OC)cc4)c(=S)[nH]c3c2)CC1	0	0	-	0	-3.6	0	0	0	?	0	0
Cc1cc(C(=O)CSc2nnc(-c3cccs3)n2Cc2ccccc2)c(C)n1C	0	0	0	0	0	-	-	-	-	-	-
COc1cc(/C=N/NC(=O)CSc2n[nH]c(=O)[nH]c2=O)cc(OC)c1O	0	0	0	0	0	-	-	-	-	-	-
O=C(NC(=S)Nc1ccccc1C(F)(F)F)c1ccccc1F	0	0	-	0	99.3	0	0.087	0.0518	0.0547	0.0675	0.0517
Cc1[nH]c2ccccc2c1C(C[N+](=O)[O-])c1cccc(O)c1 (stereo unspecified)	0	0	0	0	0	-	-	-	-	-	-
Cc1cccc(-n2c(-c3csc4ccccc34)n[nH]c2=S)c1	0	0	-	0	17.1	0.0128	0.0694	0	0.0256	0.0549	?
Cc1scc(C(=O)NNC(=S)NC(C)c2ccccc2)c1C (stereo unspecified)	0	0	0	0	0	-	-	-	-	-	-
CCCCc1c(C)nc2cc(-c3ccco3)[nH]n2c1=O	0	-	-	-	4.46	0	0.0139	0	0.0129	?	0.015
CCCCC(c1nnnn1CC1CCCO1)N1CCN(c2nc3ccccc3s2)CC1 (stereo unspecified)	0	0	-	0	-4.11	0	0	0.0229	?	0.0123	0
